Compound activity as filed in PubChem BioAssay.
Sampled rows, rich in hits. Any-hit rate of the full collection: about 1.9%.
PLC-beta3 inh – PLC-beta3 (human) inhibition, primary screen | Q01970 | Purified PLC-beta3, fluorogenic substrate, fluorescence | inhibition, % at 12.2 µM | 0.18% of 370,000 active; in the data active = inhibition above about 11%;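 note: 0% = median of compound wells on plate and 100% = full blocker control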
ASAP1 inh – ASAP1 ArfGAP inhibition; 0.19% of 360,000 active; ASAP1-stimulated ARF1 GTP hydrolysis, GDP FP detection; inhibition, % at 16.5 µM; Q9ULH1; in the data active = inhibition above about 25%;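 note: 0% = vehicle with enzyme and substrate and 100% = no enzyme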
PLC-gamma1 inh – blocks human PLC-gamma1 enzyme activity | 0.84% of 370,000 active | inhibition, % at 12.2 µM | purified PLC-gamma1, fluorogenic substrate, fluorescence | P19174 | AID 720700; in the data active = inhibition above about 9.5%
ARFGAP1 inhibitor – inhibits rat ARF GTPase activating protein 1 | Q62848 | Arfgap1-stimulated ARF1 GTP hydrolysis, GDP FP detection | inhibition, % at 16.5 µM | 0.26% of 360,000 active | AID 651572;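 active = inhibition above a per-plate limit, mean inhibition of low control wells plus 3 SD, cut at about 25% in these data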;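 note: 0% = DMSO wells with enzyme and 100% = wells lacking Arfgap1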
Target sequence (Q62848 1-136 limits assumed): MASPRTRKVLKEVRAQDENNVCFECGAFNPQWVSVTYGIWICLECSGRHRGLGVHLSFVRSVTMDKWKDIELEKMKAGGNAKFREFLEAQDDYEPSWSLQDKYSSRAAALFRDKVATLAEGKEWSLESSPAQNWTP
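Replicates: Single well per compound | Assay system: Truncated rat Arfgap1 GAP domain | Control set: No-Arfgap1 wells (100%) versus DMSO full-reaction wells (0%) | Times: Enzyme reaction 120 min at 25 °C after 20 min preincubation | Reagent: Human ARF1(Δ1-17)-GTP substrate | Measured by: Tracer-displacement fluorescence polarization with EDTA stop, 620/688 nm | Measure: Percent inhibition of Arfgap1-stimulated GTP hydrolysis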
sPLA2-III inh – Inhibits HGIII-sPLA2 liposome hydrolysis, primary screen | Q9NZ20 | QFRET BODIPY PC-A2 liposome hydrolysis, fluorescence | inhibition, % at 12.2 µM | 0.56% of 370,000 active | AID 743126;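 active = inhibition above mean plus 3 SD of compounds lying within the high and low control bounds, cut at about 19% in these data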;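 note: 0% = median of test compound wells and 100% = no enzyme DMSO wells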
sPLA2 confirm – human GIII-sPLA2 inhibition, confirmation | shares compounds with sPLA2-III inh | recombinant hGIII-sPLA2, BODIPY PC-A2 QFRET fluorescence | inhibition, % at 12.2 µM | 34% of 2,000 active;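 active = mean inhibition across triplicates above the hit cutoff set in the earlier primary screen, cut at about 19% in these data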;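 note: 0% = enzyme with DMSO and 100% = DMSO wells lacking enzyme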
535nm interf – counter-screen for HGIII-sPLA2 inhibitors: 535nm fluorescence interference; inhibition, % at 12.2 µM; AID 743282; shares compounds with sPLA2-III inh; 8.5% of 2,000 active; BODIPY FL product fluorescence interference, QFRET;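 active = average inhibition above the solvent-only control mean plus 3 SD, cut at about 6% in these data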;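 note: 0% = DMSO with substrate plus product and 100% = DMSO with substrate alone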
535nm interf DR – 535nm optical interference dose response, HGIII-sPLA2 counter-screen; shares compounds with sPLA2-III inh; BODIPY FL product fluorescence interference, cell-free; IC50, µM; 240 tested, under 10 active; AID 743455;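 active = IC50 at or below 10 µM; inactive = IC50 above 10 µM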
Numbers without * were called inactive; . = not tested or not shown; ! = not confirmed by another sample.

SMILES	PLC-beta3 inh	ASAP1 inh	PLC-gamma1 inh	ARFGAP1 inhibitor	sPLA2-III inh	sPLA2 confirm	535nm interf	others
COc1ccc(OCCOc2ccccc2[N+](=O)[O-])cc1	3	-4	4	-1	-4	.	.
O=CN/N=C/c1c(O)ccc2ccccc12	-8	2	-3	-8	-2	.	.
COc1ccc(Br)cc1CSC(=N)N	2	-2	0	-1	33*	18	-5
O=C(NC1CCCC1)c1cc(-c2ccc(Cl)cc2)on1	-5	5	8	17	19*	-4	-8
COc1ccc(NC(=O)c2ccc(-c3ccc([N+](=O)[O-])cc3)o2)cc1OC	1	15	1	8	6	.	.
COC(=O)N1C[C@H](OC)[C@H]2C[C@@H]1c1ccccc1O2	3	0	1	-2	1	.	.
C=CCNC(=S)NNC(=O)c1cccn(Cc2ccc(Cl)cc2Cl)c1=O	-18	4	-13	14	26*	22*	1
CCOc1cc(NC(=S)NCc2ccco2)c(OCC)cc1NC(=O)CC(C)C	0	2	3	3	20*	11	-4
Cc1cc(C)c(C)c(N=Nc2nc3ccccc3n2C)c1C	-5	5	-8	12	21*	39*	-3	535nm interf DR=>122
NC(=O)c1ccc[n+](Cc2ccccc2)c1	0	-15	3	0	19*	1	-6
NNc1nc2c(Cl)c(Cl)ccc2s1	-8	4	-5	8	24*	19	13*
O=[N+]([O-])c1ccc(O)c(/C=N/NC(=S)Nc2ccc(Cl)cc2Cl)c1	-9	4	0	-11	40*	31*	20*
NC(=O)c1ccc(-c2ccc(N3C(c4ccsc4)=Cc4ccc(F)cc4C3CC(=O)c3ccco3)cc2)cc1 (stereo not given)	-147	8	-110	17	26*	14	4
CC(C)(C)c1csc(NNC(=O)c2ccc(Cl)cc2)n1	-11	-11	-4	9	34*	45*	4	535nm interf DR=>122
O=C(CN1CCN(Cc2ccccc2)CC1)Nc1cccc(S(=O)(=O)N2CCCCCC2)c1	4	-4	3	1	3	.	.
NC(=O)C1CC(=O)N(c2ccc(OCc3ccc(Cl)c(Cl)c3)cc2)C1 (stereo not given)	-23	-10	-21	4	21*	10	-13
CC(C)(C)C(=O)OC12CCCN(C1)/C(=C/c1ccc(C#N)cc1)C2 (stereo not given)	-2	.	0	.	3	.	.
Cc1ccc(-c2nnc(SCC(=O)Nc3ccc4c(c3)OCCO4)n2-c2ccc(Cl)cc2)cc1	-1	.	2	.	2	.	.
Clc1cccc(Cl)c1CSc1nnc2ccccn12	-8	1	-5	2	19*	1	-1
COc1ccc(-c2nn(C)c3sc(C(=O)NCc4ccco4)cc23)cc1OC	-85	0	-69	18	-1	.	.
O=C(Nc1ccc(Cl)cc1)N1CCN(Cc2nc3ccccc3c(=O)[nH]2)CC1	2	.	-1	.	3	.	.
Cc1ccc(NC2(C(N)=O)CCCC2)cc1	4	-6	1	-1	7	.	.
COc1ccc(CC(=O)NNC(=O)c2cnccn2)cc1	-3	-7	3	1	20*	8	-7
CCN1C(=NCCCOC(C)C)N[C@@H](c2ccccc2)[C@H](C(=O)OC)[C@H]1C	0	2	3	-10	19*	1	-12
CCN(CC)C(=O)c1ccc2sc([C@H]3C[C@H](O)[C@@H](CO)O3)nc2c1	-4	-7	0	10	22*	4	-6
O=C1CCCN1c1nccs1	9	0	3	0	20*	-1	-7
C=CCNc1nc(NCCNC(C)=O)c2sc(-c3ccccc3)cc2n1	-28	-6	-18	5	0	.	.
